From ChEMBL document CHEMBL4184306 (Bioorg Med Chem Lett, 2018)
≈ marks a conversion by molar mass, not a printed value.

How the values were obtained:
A2780 (human) = assay: Selectivity index, ratio of IC50 for SV-40 immortalized human ovarian epithelial cells to IC50 for human A2780 cells
Plasmodium falciparum [1] = assay: Antiplasmodial activity against Plasmodium falciparum Dd2 by SYBR Green I fluorescence assay; format: functional, organism-based
[2] = Growth inhibition of human A2780cis cells after 72 hrs by SRB assay; format: functional, cell-based
A2780 [3] = assay: Growth inhibition of human A2780 cells after 72 hrs by SRB assay; format: functional, cell-based; conditions: A2780, 72 h
[4] = Growth inhibition of SV-40 immortalized human ovarian epithelial cells after 72 hrs by SRB assay
OVCAR-8 = assay: Growth inhibition of human OVCAR8 cells after 72 hrs by SRB assay; format: functional, cell-based; conditions: OVCAR-8, 72 h
[5] = Growth inhibition of human A2780cis cells after 72 hrs by MTT assay; format: functional, cell-based
Plasmodium falciparum [6] = assay: Antiplasmodial activity against chloroquine sensitive Plasmodium falciparum FCR-3/Gambia assessed as [3H]hypoxanthine incorporation after 72 hrs; format: functional, organism-based
[7] = Growth inhibition of SV-40 immortalized human ovarian epithelial cells after 48 hrs by MTT assay
A2780 [8] = assay: Growth inhibition of human A2780 cells after 48 hrs by MTT assay; format: functional, cell-based; conditions: A2780, 48 h
[9] = Aqueous solubility of the compound in phosphate buffer at pH 7.4 measured after 24 hrs by HPLC method; format: physicochemical
Summary of the method: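 Measured in phosphate buffer at pH 7.4 and 37 °C, with the dissolved compound quantified by high-performance liquid chromatography.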

Plasmodium falciparum [10] = assay: Antiplasmodial activity against chloroquine and artemisinin sensitive Plasmodium falciparum FCR-3/Gambia after 72 hrs; format: functional, organism-based

IC50 (Plasmodium falciparum [1]) | IC50 (A2780 [3]) | IC50 (OVCAR-8) | IC50 (Plasmodium falciparum [6]) | IC50 (A2780 [8]) | solubility at 24 h [9] | Compound | selectivity ratio (A2780 (human)) | IC50 [2] | IC50 [4] | IC50 [5] | IC50 [7] | IC50 (Plasmodium falciparum [10])
– | 0.009 µM | 0.01 µM | 0.003 to 0.006 µM | 0.05 µM | – | CC(=O)O[C@H]1C(=O)[C@@]2(C)[C@H]([C@H](OC(=O)c3ccccc3)[C@]3(O)C[C@H](OC(=O)[C@H](O)[C@@H](NC(=O)c4ccccc4)c4ccccc4)C(C)=C1C3(C)C)[C@]1(OC(C)=O)CO[C@@H]1C[C@@H]2O [PACLITAXEL] | – | – | – | 0.003 to 0.004 µM | 0.03 µM | –
16.2 µM | 4.5 µM | 6 µM | – | – | – | CC1=C(Cl)C(=O)C(C(C)(C)C)=C(Cl)C1=O | < 1 | 4.2 µM | 3.1 µM | – | – | –
52.7 µM | 14 µM | 12.9 µM | – | – | – | CNC1=C(C)C(=O)C=C(C(C)C)C1=O | 5 | 7.3 µM | 36.8 µM | – | – | –
134 µM | 5.7 µM | 6.2 µM | – | – | – | Cc1cc(O)ccc1O [METHYLHYDROQUINONE] | – | 4.7 µM | 6.3 µM | – | – | –
100 µM | 15 µM | 32 µM | – | – | – | CC1=CC(=O)C(Nc2ccc(F)cc2)=CC1=O | 1.3 | 21.8 µM | 20.2 µM | – | – | –
10.4 µM | 3.2 µM | 5.2 µM | – | – | 5040 µg/mL (≈ 37 mM) | CC1=CC(=O)C=C(C)C1=O | 1.7 | 2.9 µM | 5.3 µM | – | – | –
19.3 µM | 19.9 µM | 35.1 µM | – | – | – | CC1=C(N)C(=O)C(C(C)C)=CC1=O | 7.1 | 19.3 µM | 139 µM | – | – | –
4.2 µM | 34 µM | 51.2 µM | – | – | – | CC(C)(C)C1=CC(=O)C(C(C)(C)C)=CC1=O | – | 42.5 µM | 117 µM | – | – | –
15.9 µM | 3.1 µM | 8.9 µM | – | – | – | Cc1cc(O)c(C(C)C)cc1O | 4.5 | 9.8 µM | 14 µM | – | – | –
78.8 µM | 36.1 µM | 54.2 µM | – | – | – | CCC(C)(C)C1=CC(=O)C(C(C)(C)CC)=CC1=O | > 5 | 48.8 µM | > 200 µM | – | – | –
15.4 µM | 3.6 µM | 8.3 µM | – | – | – | Cc1cc(O)cc(C)c1O | 2.1 | 3.6 µM | 7.8 µM | – | – | –
191 µM | 16.7 µM | 35.6 µM | – | – | – | CC1=C(N(C)C)C(=O)C=CC1=O | 1.3 | 20.5 µM | 28.2 µM | – | – | –
29.5 µM | 24.6 µM | 37.4 µM | – | – | – | CC(C)(C)C1=CC(=O)C=C(C(C)(C)C)C1=O | – | 31.1 µM | 51.5 µM | – | – | –
116 µM | 44.2 µM | 56.5 µM | – | – | – | CC(C)(C)CC(C)(C)C1=CC(=O)C(C(C)(C)CC(C)(C)C)=CC1=O | > 4.6 | 51.8 µM | > 200 µM | – | – | –
9.9 µM | 6.2 µM | 5.6 µM | – | – | 8320 µg/mL (≈ 50.4 mM) | CC1=CC(=O)C(N(C)C)=CC1=O | 1.7 | 4.7 µM | 7.9 µM | – | – | –
25.6 µM | 3.4 µM | 11.6 µM | – | – | – | Cc1c(O)c(Br)c(C(C)C)c(O)c1Br | 3.2 | 4.8 µM | 11 µM | – | – | –
11.1 µM | 12.6 µM | 16 µM | – | – | – | CCNC1=C(C)C(=O)C=C(C(C)C)C1=O | 3.1 | 9.6 µM | 30.3 µM | – | – | –
17.9 µM | 6.4 µM | 12.2 µM | – | – | – | Cc1cc(O)c(C(C)(C)C)cc1O | 13.4 | 11.5 µM | 85.6 µM | – | – | –
19.7 µM | 7.5 µM | 13.5 µM | – | – | – | CC1=CC(=O)C(C(C)(C)C)=CC1=O | 7.5 | 7.9 µM | 55.8 µM | – | – | –

Compound | IC50 (Plasmodium falciparum [1]) | IC50 (A2780 [3]) | IC50 (OVCAR-8) | IC50 (Plasmodium falciparum [6]) | IC50 (A2780 [8]) | solubility at 24 h [9] | selectivity ratio (A2780 (human)) | IC50 [2] | IC50 [4] | IC50 [5] | IC50 [7] | IC50 (Plasmodium falciparum [10])
CC1=C(Br)C(=O)C(C(C)C)=C(Br)C1=O [Dibromothymoquinone] | 30 µM | 4.9 µM | 3.6 µM | – | – | – | 1.5 | 5.3 µM | 7.3 µM | – | – | –
CC1=CC(=O)C=CC1=O [Cresoquinone] | – | 12.1 µM | 13.4 µM | – | – | – | < 1 | 11.8 µM | 6 µM | – | – | –
CC1=CC(=O)C(C(C)C)=CC1=O [THYMOQUINONE] | 25 µM | 7.9 µM | 11.6 µM | – | – | 468 µg/mL (≈ 2.85 mM) | – | 7.8 µM | 17.8 µM | – | – | 1.2 µM
CC(C)(C)C1=CC(=O)C=CC1=O | 15.6 µM | 5.7 µM | 10 µM | – | – | – | 1.8 | 4.9 µM | 10.3 µM | – | – | –
